# Experimental data pooled from the literature.
# Protocols differ between the studies behind these lines.
# MAP2K6: Dual specificity mitogen-activated protein kinase kinase 6 (MAP2K6, Homo sapiens, UniProt P52564)
SMILES,target,observed,action,method,concentration,quantity,result
CCCOc1ccc(OC)c(F)c1C(=O)c1ccc(C(=O)N[C@@H]2CNC[C@H]2NC(=O)c2ccc3[nH]ncc3c2)cc1,MAP2K6,enzyme activity,inhibitor,,10 µM,remaining activity,103%
N#CCCc1ccc2c(c1)-c1[nH]c3ccc([N+](=O)[O-])cc3c1CC(=O)N2,MAP2K6,cell-free assay,,,0.5 µM,remaining signal,97.2%
CNCc1ccc(-c2cc(-c3nc(-c4ccc(S(=O)(=O)C(C)C)cc4)cnc3N)on2)cc1,MAP2K6,enzyme activity,inhibitor,,2 µM,inhibition,28%
CN1CC(Oc2cnc(C#N)cc2-c2ccn3nc(NC(=O)C4CC4)cc3c2)C1,MAP2K6,enzyme activity,inhibitor,,1 µM,inhibition,21%
CNCc1ccccc1-c1csc([C@@H](C)Nc2nc(C)nc3cc(OC)c(OC)cc23)c1,MAP2K6,cell-free assay,,competition with immobilised ligand,1 µM,remaining binding,86%
CN(C)C1CCN(CC#Cc2nn(C3CCCC3)c3nc(NCc4ccccc4)ncc23)C1 (centres unmarked),MAP2K6,enzyme activity,inhibitor,FRET,0.1 µM,inhibition,0%
CC(C)(C)c1nc(-c2cccc(NS(=O)(=O)c3c(F)cccc3F)c2F)c(-c2ccnc(N)n2)s1,"Dual specificity mitogen-activated protein kinase kinase 6 (MAP2K6, Homo sapiens, UniProt P52564, S207D/T211D)",enzyme activity,inhibitor,radiometric,1 µM,remaining activity,96%
COc1cc(Cl)c(C(=O)N[C@@H](CN[C@H]2CC[C@@H](N)CC2)Cc2ccc(C#N)cc2)cc1-c1ccc(CN[C@H](C)c2ccc(C)cc2)o1,MAP2K6,enzyme activity,inhibitor,,1 µM,remaining activity,88%
CC(C)(O)c1cncc(-c2nc3ccc(F)cc3n2C2CC2)c1,MAP2K6,cell-free assay,,competition with immobilised ligand,1 µM,remaining binding,100%
Cc1ccc(Nc2nccc(N(C)c3ccc4c(C)n(C)nc4c3)n2)cc1S(N)(=O)=O,MAP2K6,enzyme activity,inhibitor,,10 µM,inhibition,90%
Cn1c2c(c3ccc(Cl)c(Cl)c31)C(C#N)C1(CCCC1)NC2=O (centres unmarked),MAP2K6,thermal stability,,DSF,10 µM,ΔTm,0 °C
CCC(=N\O)/C(C)=C/c1ccc(F)cc1,MAP2K6,cell-free assay,,competition with immobilised ligand,1 µM,remaining binding,98%
COc1cc2ncnc(Nc3ccc(Oc4ccccc4)c(C)c3C)c2cc1OC,MAP2K6,enzyme activity,inhibitor,,1 µM,inhibition,2%
COc1cc(/C=C/C(=O)CC(=O)/C=C/c2ccc(O)c(OC)c2)ccc1O,MAP2K6,enzyme activity,inhibitor,,1 µM,activity vs control,102%
Cn1c2c(Cl)c(Cl)ccc2c2cn[nH]c(=O)c21,MAP2K6,thermal stability,,DSF,10 µM,ΔTm,0.1 °C
Cn1c(=O)n(-c2ccc(C(C)(C)C#N)cc2)c2c3cc(-c4cnc5ccccc5c4)ccc3ncc21,MAP2K6,enzyme activity,inhibitor,,10 µM,remaining activity,93%
Cc1cc(-n2nc(Cc3cc(F)cc(C(F)(F)F)c3)nc2C)ccc1C(N)=O,MAP2K6,cell-free assay,,competition with immobilised ligand,1 µM,remaining binding,83%
Cc1ccc(NC(=O)c2ccc(CN3CCN(C)CC3)cc2)cc1Nc1nc(-c2cccnc2)cs1,MAP2K6,cell-free assay,,,0.5 µM,remaining signal,96.5%
Cc1ccc(NC(=O)c2ccc(C)c(C(F)(F)F)c2)cc1C#Cc1nn(C2CCC(O)CC2)c2ncnc(N)c12 (centres unmarked),MAP2K6,cell-free assay,,,10 µM,remaining signal,43%
Cc1ccc(C(=O)NCc2ccsc2)cc1C#Cc1cn(C(C)C)c2ncnc(N)c12,MAP2K6,enzyme activity,inhibitor,,1 µM,activity vs control,86%
CCN1CCC2(CC1)NC(=O)c1c(c3ccc(Cl)c(Cl)c3n1C)C2C#N (racemic),MAP2K6,thermal stability,,DSF,10 µM,ΔTm,0 °C
O=C1Nc2ccc(Cl)cc2C1=Cc1cc(Cl)c(O)c(Cl)c1,MAP2K6,cell-free assay,,,0.5 µM,remaining signal,96.4%
CN(C)c1ncnc(-c2ccc3nc(Nc4cc(CN5CCN(C(=O)CC(F)(F)F)CC5)ccn4)[nH]c3c2)c1Cl,MAP2K6,cell-free assay,,competition with immobilised ligand,1 µM,remaining binding,92%
CCCS(=O)(=O)Nc1ccc(F)c(C(=O)c2c[nH]c3ncc(-c4ccc(Cl)cc4)cc23)c1F,MAP2K6,enzyme activity,inhibitor,,1 µM,inhibition,< 10%
COc1cc2ncnc(Nc3ccc(F)c(Cl)c3)c2cc1OCCCN1CCOCC1,MAP2K6,cell-free assay,,,0.5 µM,remaining signal,90.1%
Cc1cc(NC(=O)c2cccc3cc(-c4cccc5[nH]nc(N)c45)ccc23)ccc1F,MAP2K6,enzyme activity,inhibitor,,0.1 µM,activity vs control,89%
C[C@@H]1CN(c2cc(-c3nn(C)c4ccc(OC5(C)CC5)cc34)ncn2)C[C@H](C)O1,MAP2K6,cell-free assay,,competition with immobilised ligand,1 µM,remaining binding,89%
Cn1c2c(c3ccccc31)C(C#N)C(C)(C)NC2=O (centres unmarked),MAP2K6,thermal stability,,DSF,10 µM,ΔTm,0 °C
COc1cc(Nc2cnc(C#N)c(O[C@H](C)CN(C)C)n2)ncc1-c1cnn(C)c1,MAP2K6,enzyme activity,inhibitor,radiometric,10 µM,remaining activity,91%
CNC(=O)c1cc(Oc2ccc(NC(=O)Nc3ccc(Cl)c(C(F)(F)F)c3)cc2)ccn1,MAP2K6,enzyme activity,inhibitor,,0.3 µM,inhibition,-1%
CCCCN(CCCC)C(=O)CN1C[C@@H](c2cc(OC)c3c(c2)OCO3)[C@H](C(=O)O)[C@H]1CC(C)(C)CCC,MAP2K6,cell-free assay,,competition with immobilised ligand,1 µM,remaining binding,90.8%
Cn1c2c(c3ccc(Cl)c(Cl)c31)C(C#N)C1(CCCCC1)NC2=O (racemic),MAP2K6,thermal stability,,DSF,10 µM,ΔTm,0.2 °C
C[S+]([O-])c1ccc(-c2nc(-c3ccncc3)c(-c3ccc(F)cc3)[nH]2)cc1 (centres unmarked),MAP2K6,cell-free assay,,,0.5 µM,remaining signal,102%
CO[C@@H](C)c1c(Nc2ccc([C@H](N(C)C(=O)C3CCS(=O)(=O)CC3)C(F)(F)F)cc2)cnc2cc(Cl)nn12,MAP2K6,cell-free assay,,competition with immobilised ligand,1 µM,remaining binding,91%
O=C(Nc1cnn(-c2csc(C(=O)NC3COC3)c2)c1)Nc1c(F)cccc1Cl,MAP2K6,enzyme activity,inhibitor,,5 µM,remaining activity,94.4%
